Reference: ChEMBL document CHEMBL1144463, “Rapid bactericidal activity of daptomycin against methicillin-resistant and methicillin-susceptible Staphylococcus aureus peritonitis in mice as measured with bioluminescent bacteria” (2007)
Converted amounts (≈) assume the structure as drawn.

Columns and labels:
Type in all cases: functional
Staphylococcus aureus [1] = experiment: Antibacterial activity against methicillin-resistant Staphylococcus aureus Xen1 infected neutropenic CD1 mouse assessed as mortality at 100 mg/kg, po within 24 hrs; conditions: Xen1, 24 h
Procedure, shortened: (§1)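 Female CD-1 mice (20–25 g) were made neutropenic with cyclophosphamide i.p. at 150 mg/kg 4 days and 100 mg/kg 1 day before infection. They were infected i.p. with a lethal dose of lux strain (2 × 10^7 to 5 × 10^8 CFU/mouse) suspended in 6% hog gastric mucin. A single s.c. or gavage dose was given 1 h later. Survivors were counted daily for 7 days, n=5/group.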

Staphylococcus aureus [2] = experiment: Antimicrobial activity against bioluminescent methicillin-susceptible Staphylococcus aureus Xen29
Procedure, shortened: (§2)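 MIC by broth microdilution following CLSI guidelines against bioluminescent lux-carrying strains (Xen-1 plasmid-borne lux, Xen-29 chromosomal lux), grown overnight in Mueller-Hinton broth at 37°C.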

Staphylococcus aureus [3] = experiment: Antibacterial activity against methicillin-susceptible Staphylococcus aureus Xen29 infected neutropenic CD1 mouse assessed as mortality at 100 mg/kg, po within 24 hrs; conditions: Xen29, 24 h; procedure, shortened: as §1
Staphylococcus aureus [4] = experiment: Reduction in bioluminescent methicillin-sensitive Staphylococcus aureus Xen29 in immunocompetent CD1 mouse with peritonitis at 100 mg/kg, po after 3 hrs relative to control; design: scale not given: the % may be the effect or the level left
Procedure, shortened: (§3)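 Peritonitis in healthy female CD-1 mice (n = 5/group): i.p. Xen-29 (2 × 10^7 to 5 × 10^8 CFU) in 6% mucin, then a single s.c. or gavage dose at 1 h. Controls got saline 10 ml/kg s.c. Mice were anesthetized hourly (pentobarbital 60 mg/kg i.p. or isoflurane) and imaged ventral side up for 1–5 min, to 5 h postdosing. Total flux (photons/s/cm2) over the infected region was averaged per group. Percent reduction is versus time-matched saline controls.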

Staphylococcus aureus [5] = experiment: Reduction in bioluminescent methicillin-sensitive Staphylococcus aureus Xen29 in immunocompetent CD1 mouse with peritonitis at 100 mg/kg, po after 4 hrs relative to control; design: scale not given: the % may be the effect or the level left; procedure, shortened: as §3
Staphylococcus aureus [6] = experiment: Reduction in bioluminescent methicillin-sensitive Staphylococcus aureus Xen29 in immunocompetent CD1 mouse with peritonitis at 100 mg/kg, po after 5 hrs relative to control; design: scale not given: the % may be the effect or the level left; procedure, shortened: as §3
Staphylococcus aureus [7] = experiment: Reduction in bioluminescent methicillin-resistant Staphylococcus aureus Xen1 in neutropenic CD1 mouse with peritonitis at 100 mg/kg, po after 2 hrs relative to control; design: scale not given: the % may be the effect or the level left
Procedure, shortened: (§4)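 Cyclophosphamide-neutropenic female CD-1 mice (150 mg/kg i.p. day −4, 100 mg/kg day −1) were infected i.p. with a lethal inoculum in 6% mucin. A single s.c. or gavage dose was given 1 h later. Mice were anesthetized and imaged hourly to 5 h. Region-of-interest total flux (photons/s/cm2) was averaged over 5 mice. Percent reduction is relative to time-matched saline (10 ml/kg s.c.) controls.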

Staphylococcus aureus [8] = experiment: Reduction in bioluminescent methicillin-resistant Staphylococcus aureus Xen1 in neutropenic CD1 mouse with peritonitis at 100 mg/kg, po after 3 hrs relative to control; design: scale not given: the % may be the effect or the level left; procedure, shortened: as §4
Staphylococcus aureus [9] = experiment: Reduction in bioluminescent methicillin-resistant Staphylococcus aureus Xen1 in neutropenic CD1 mouse with peritonitis at 100 mg/kg, po after 5 hrs relative to control; design: scale not given: the % may be the effect or the level left; procedure, shortened: as §4
Staphylococcus aureus [10] = experiment: Antibacterial activity against methicillin-resistant Staphylococcus aureus Xen1 infected neutropenic CD1 mouse assessed as mortality at 100 mg/kg, po after 4 days; procedure, shortened: as §1
Staphylococcus aureus [11] = experiment: Antibacterial activity against methicillin-susceptible Staphylococcus aureus Xen29 infected neutropenic CD1 mouse assessed as mortality at 100 mg/kg, po after 4 days; procedure, shortened: as §1
Staphylococcus aureus [12] = experiment: Antimicrobial activity against bioluminescent methicillin-resistant Staphylococcus aureus Xen1; procedure, shortened: as §2
Staphylococcus aureus [13] = experiment: Reduction in bioluminescent methicillin-sensitive Staphylococcus aureus Xen29 in neutropenic CD1 mouse with peritonitis at 100 mg/kg, po after 3 hrs relative to control; design: scale not given: the % may be the effect or the level left
Procedure, shortened: (§5)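 Neutropenia was induced with cyclophosphamide 150 mg/kg i.p. at day −4 and 100 mg/kg i.p. at day −1. Mice were then infected i.p. with Xen-29 (2 × 10^7 to 5 × 10^8 CFU) in 6% mucin (n = 5/group) and dosed once, s.c. or by gavage, at 1 h. Luminescence was imaged hourly under anesthesia, 0–5 h postdosing. Mean region-of-interest flux is given as percent reduction versus time-matched saline (10 ml/kg s.c.) controls.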

Staphylococcus aureus [14] = experiment: Reduction in bioluminescent methicillin-sensitive Staphylococcus aureus Xen29 in neutropenic CD1 mouse with peritonitis at 100 mg/kg, po after 4 hrs relative to control; design: scale not given: the % may be the effect or the level left; procedure, shortened: as §5
Staphylococcus aureus [15] = experiment: Reduction in bioluminescent methicillin-sensitive Staphylococcus aureus Xen29 in neutropenic CD1 mouse with peritonitis at 100 mg/kg, po after 5 hrs relative to control; design: scale not given: the % may be the effect or the level left; procedure, shortened: as §5

Row | Compound | survival at 100 mg/kg (Staphylococcus aureus [1]) | MIC (Staphylococcus aureus [2]) | survival at 100 mg/kg (Staphylococcus aureus [3]) | Activity (Staphylococcus aureus [4]) | Activity (Staphylococcus aureus [5]) | Activity (Staphylococcus aureus [6]) | Activity (Staphylococcus aureus [7]) | Activity (Staphylococcus aureus [8]) | Activity (Staphylococcus aureus [9]) | Activity (Staphylococcus aureus [10]) | Activity (Staphylococcus aureus [11]) | MIC (Staphylococcus aureus [12]) | Activity (Staphylococcus aureus [13]) | Activity (Staphylococcus aureus [14]) | Activity (Staphylococcus aureus [15])
1 | CC(=O)NC[C@H]1CN(c2ccc(N3CCOCC3)c(F)c2)C(=O)O1 [LINEZOLID] | 100% | 1 µg/mL (≈ 2.96 µM) | 100% | 59% | 85% | 90% | 91% | 98% | 99.2% | 100% | 100% | 0.5 µg/mL (≈ 1.48 µM) | 68% | 89% | 96.6%
2 | CN[C@H](CC(C)C)C(=O)N[C@H]1C(=O)N[C@@H](CC(N)=O)C(=O)N[C@H]2C(=O)N[C@H]3C(=O)N[C@H](C(=O)N[C@H](C(=O)O)c4cc(O)cc(O)c4-c4cc3ccc4O)[C@H](O)c3ccc(c(Cl)c3)Oc3cc2cc(c3O[C@@H]2O[C@H](CO)[C@@H](O)[C@H](O)[C@H]2O[C@H]2C[C@](C)(N)[C@H](O)[C@H](C)O2)Oc2ccc(cc2Cl)[C@H]1O [VANCOMYCIN] | 100% | – | 100% | – | – | – | – | – | – | 100% | 100% | – | – | – | –
